Only some compounds are listed: those with a hit (about 2.3% of all), similar ones and a draw of the others.
Tb MetRS inh: T. brucei MetRS inhibitors, primary screen, biochemical, luminescence; purified T. brucei MetRS, ATP depletion, Kinase-Glo luminescence; methionyl-tRNA synthetase (Trypanosoma brucei brucei); inhibition, % at 11.9 µM; AID 624268, 2012; 360,000 tested, 0.4% active;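 active = inhibition above a per-plate cutoff of the control wells' mean inhibition plus 3 SD, cut at about 5.5% in these data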;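 also: 0% = DMSO wells median and 100% = median of wells with control inhibitor compound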
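Material: parasite MetRS enzyme / Replication: singlicate, one well per compound / Signal: luminescence of leftover ATP / Schedule: 2 h aminoacylation at 25 °C after 15 min preincubation / Medium: HEPES-MgCl2-KCl buffer plus DTT, spermine, BSA, pyrophosphatase / Doses: 11.9 µM single point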
PLCb3 inh: human PLC-beta3 inhibitors, primary screen, biochemical, fluorescence | 1-phosphatidylinositol 4,5-bisphosphate phosphodiesterase beta-3 (Homo sapiens), Q01970 | Purified PLC-beta3, fluorogenic substrate | inhibition, % at 12.2 µM | 370,000 tested, 0.18% active | AID 720704, 2013;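 also: 0% = median of compound wells on plate and 100% = full blocker control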
PLCg1 inh: PLC-gamma1 enzyme inhibitors, primary screen, biochemical, fluorescence, purified enzyme; inhibition, % at 12.2 µM; 1-phosphatidylinositol 4,5-bisphosphate phosphodiesterase gamma-1 (Homo sapiens), P19174; AID 720700, 2013; 370,000 tested, 0.84% active; fluorogenic substrate; in the data active = inhibition above about 9.5%
ADAM10 inh: human ADAM10 inhibitors, primary screen, biochemical, QFRET, HTS. Disintegrin and metalloproteinase domain-containing protein 10 (Homo sapiens), O14672. recombinant ADAM10, EDANS/DABCYL FRET peptide cleavage, 3 h. inhibition, % at 7 µM. 370,000 tested, 0.62% active;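 active = inhibition above a per-campaign cutoff equal to the mean of compounds falling between control-based bounds plus 3 SD, cut at about 20% in these data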;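 also: 0% = DMSO wells while the 100% control is not disclosed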
Target sequence (O14672 214-748 limits assumed): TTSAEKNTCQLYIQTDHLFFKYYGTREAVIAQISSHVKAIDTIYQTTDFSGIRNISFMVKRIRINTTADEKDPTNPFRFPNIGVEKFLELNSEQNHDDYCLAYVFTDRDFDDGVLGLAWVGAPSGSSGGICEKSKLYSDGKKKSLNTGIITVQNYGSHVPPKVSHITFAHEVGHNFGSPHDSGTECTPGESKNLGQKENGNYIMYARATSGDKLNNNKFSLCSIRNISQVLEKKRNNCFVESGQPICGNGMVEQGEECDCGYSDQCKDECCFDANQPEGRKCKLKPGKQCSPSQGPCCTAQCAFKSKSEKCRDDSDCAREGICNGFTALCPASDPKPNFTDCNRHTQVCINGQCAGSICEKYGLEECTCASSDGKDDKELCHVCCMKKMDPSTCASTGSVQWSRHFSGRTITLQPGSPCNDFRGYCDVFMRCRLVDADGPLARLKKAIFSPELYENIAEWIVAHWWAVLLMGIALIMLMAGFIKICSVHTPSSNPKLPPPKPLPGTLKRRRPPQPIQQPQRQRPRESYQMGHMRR
ADAM17 inh: ADAM17 inhibitors, primary screen, biochemical, QFRET | Disintegrin and metalloproteinase domain-containing protein 17 (Homo sapiens), P78536 | recombinant ADAM17, EDANS/DABCYL FRET peptide cleavage | inhibition, % at 6.95 µM | 370,000 tested, 0.83% active;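 active = inhibition above the mean of compounds lying between control limits plus 3 SD, set per campaign, cut at about 8.5% in these data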;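 also: 0% = DMSO-only wells as the low control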
PLCgamma1 ctr: PLC-gamma1 enzyme inhibitors, counter-screen for PLC-beta3 inhibitor project, biochemical, fluorescence | inhibition, % at 12.3 µM | purified PLC-gamma1, fluorogenic substrate | 3,300 tested, 3.1% active | shares compounds with PLCg1 inh | AID 743258, 2014; in the data active = inhibition above about 9.5%
PLCb3 confirm: PLC-beta3 inhibitor confirmation, biochemical, fluorescence, purified enzyme; shares compounds with PLCg1 inh; fluorogenic substrate fluorescence; inhibition, % at 12.3 µM; 3,300 tested, 1% active; AID 743261, 2014
Active calls of the source: *; nt = no result given. Rule as the data show it, unless noted: active = inhibition above about 11%; inactive = the rest.

SMILES | Tb MetRS inh | PLCb3 inh | PLCg1 inh | ADAM10 inh | ADAM17 inh | PLCgamma1 ctr | PLCb3 confirm
COc1ccccc1NC(=O)Nc1ccc2c(c1)OCCO2 | -1.1 | 11.7* | 1.9 | 6.9 | 6.3 | -0.6 | 0.6
COc1cc2c(cc1OC(C)=O)CCCCC2=O | 0.3 | -0.8 | 3.5 | -6.6 | -5.1 | nt | nt
CN1CCN(C(=O)C2=C[C@@H](c3csc4ccccc34)C[C@@H](OCc3ccc(CO)cc3)O2)CC1 | -0.2 | 0.6 | 3.0 | -2.0 | -1.3 | nt | nt
Cc1ccccc1NC(=O)Cc1nc(COC(=O)c2ccc([N+](=O)[O-])cc2)cs1 | -0.2 | -8.1 | -0.7 | -8.5 | -2.6 | nt | nt
CC(C)CN1C(=O)[C@@]2(CC(=O)N(C)C2c2ccccc2)c2cc(-n3cc(C(C)(C)O)nn3)ccc21 (stereo partly specified) | nt | 0.8 | -0.5 | -0.8 | 1.5 | nt | nt
CCCSc1nc(C)c(CC(=O)OCC)c(=O)[nH]1 | -0.4 | 6.6 | 9.7* | 3.5 | 2.5 | 2.6 | 3.1
O=C(O)CCNC(=O)/C(=C/C=C/c1ccccc1)NC(=O)c1ccccc1 | -0.2 | -4.9 | -2.5 | -13.1 | -0.4 | nt | nt
CN(CC(=O)NCc1ccccc1)Cc1cccc(F)c1 | -0.6 | 4.7 | 11.5* | 7.3 | 4.6 | -6.3 | -3.4
CC(C)CC(N)c1csc(NC(=O)c2cc(C(C)(C)C)nn2Cc2ccccc2)n1 (stereo unspecified) | -0.3 | 4.8 | 15.5* | 12.2 | 8.5 | -3.3 | -0.7
CCCCNCCCOc1cc(Cl)ccc1Cl | -0.2 | 10.9* | 7.3 | 3.6 | 8.3 | -5.3 | 0.8
COc1ccc(C2CC(c3ccccc3)=NN2C(=O)COC(=O)c2cccnc2)cc1 (stereo unspecified) | -1.2 | -1.3 | -3.4 | 2.4 | 3.7 | nt | nt
CC(C)CC(=O)OCc1cn(-c2ccccc2)nn1 | 0.7 | 5.5 | 14.9* | 11.7 | 5.5 | -3.8 | -0.7
Cc1ccc(S(=O)(=O)CCC(=O)N(Cc2nnc(-c3ccc(Cl)cc3)o2)C2CC2)cc1 | 0.7 | -12.5 | -5.6 | -10.1 | -7.7 | nt | nt
Cc1noc(C)c1C(=O)NCc1ccccc1F | -1.0 | 0.5 | 5.0 | 3.8 | -1.1 | nt | nt
CCOC(=O)C(NC(=O)CC)(Nc1ccccc1)C(F)(F)F (stereo unspecified) | -0.5 | 11.3* | 13.6* | 4.5 | 3.2 | -4.7 | 0.7
CCC[C@H]1[C@@H](NC(=O)c2ccc(Cl)cc2)CC[C@@]23CCCN2C(=O)CCC[C@@H]13 | nt | -0.1 | -1.8 | -5.3 | -5.1 | nt | nt
O=C(C[n+]1ccccc1)N/N=C/c1ccco1 | -0.8 | 3.4 | 9.5* | -0.3 | 1.6 | 5.3 | 2.1
CCc1cccc(NC(=O)Cn2cc3c(n2)CCCC3)c1 | 0.0 | 5.0 | 2.4 | 3.7 | 1.5 | nt | nt
CN(CC(=O)Nc1ccc(F)c(F)c1F)C1CCCCC1 | -0.9 | 2.4 | 10.5* | -4.0 | 4.0 | -5.0 | -3.5
O=C(OC1CCN(c2ncc(C(F)(F)F)cc2Cl)CC1)c1cccc(C(F)(F)F)c1 | -0.4 | 1.6 | 0.6 | 7.8 | 1.2 | nt | nt
COc1cc(C(N)=O)ccc1OCc1ccccc1 | 0.1 | 11.0* | 7.0 | 2.9 | 3.9 | -7.5 | -2.1
COc1ccc(CN2CCN(c3ccccn3)CC2)c(OC)c1 | 1.1 | 3.5 | 10.0* | 10.5 | 3.8 | -7.6 | -0.3
COc1cc(OC)cc(C(=O)n2cnnc2N)c1 | -0.3 | 0.1 | 4.7 | 3.3 | 2.4 | nt | nt
COCCCNC(=O)C1CC(=O)N(CCc2ccc(OC)c(OC)c2)C1 (stereo unspecified) | -0.2 | 3.0 | 13.7* | 5.2 | 5.8 | 1.8 | -0.1
COc1ccc(C(=O)NC(C(=O)NCC2CCCO2)C(C)C)cc1 (stereo unspecified) | 0.1 | 5.3 | 10.2* | 8.6 | 2.5 | -3.5 | -2.8
SMILES | Tb MetRS inh | PLCb3 inh | PLCg1 inh | ADAM10 inh | ADAM17 inh | PLCgamma1 ctr | PLCb3 confirm
COc1nc(Nc2cccc(F)c2)nc(OC)n1 | -0.9 | -3.4 | 2.6 | -2.5 | -0.7 | nt | nt
CCC(C)N1CC23C=CC(O2)C(C(=O)OCc2ccccc2)C3C1=O (stereo unspecified) | -0.3 | 13.8* | 4.2 | 0.1 | 3.3 | -4.4 | -0.9
O=C(Cn1c(NCCCO)nc2ccccc21)c1ccc([N+](=O)[O-])cc1 | -0.1 | -2.9 | 2.1 | 0.3 | 1.0 | nt | nt
COC(=O)c1ccccc1NC(=O)Cn1cnc2c1c(=O)n(C)c(=O)n2C | -0.1 | -1.4 | 10.3* | 2.4 | 0.4 | -9.1 | -4.5
Cc1ccccc1-c1noc(CCC(=O)NCCc2ccccc2)n1 | -0.7 | 0.6 | 10.3* | -1.0 | 7.6 | -3.5 | -2.0
CN(C)S(=O)(=O)N1CCC(Oc2cccc(C(=O)NCCC3=CCCCC3)c2)CC1 | 0.2 | -9.5 | 10.8* | -8.4 | -0.5 | -11.7 | -1.0
CCN(CC)c1cc(Cl)c2nonc2c1N | 0.4 | -10.6 | -6.1 | -8.8 | -1.7 | nt | nt
C[C@@H]1CCCCO[C@H](CN(C)C(=O)C2CCCCC2)[C@@H](C)CN([C@H](C)CO)C(=O)c2cc(NS(=O)(=O)c3cccs3)ccc2O1 | nt | 1.3 | -2.4 | -7.0 | -2.8 | nt | nt
CC(=NOC(=O)c1ccc(Cl)cc1)c1nccs1 | -0.7 | 7.1 | 16.0* | 3.4 | 5.0 | -8.5 | -4.8
O=C(NC1CCCCC1)C(c1ccncc1)N(C(=O)c1csnn1)c1cccc(F)c1 (stereo unspecified) | 0.1 | 3.2 | 5.3 | 0.4 | 1.2 | nt | nt
COc1ccccc1NS(=O)(=O)c1cc(NC(=O)c2ccccc2C)ccc1N1CCOCC1 | -0.4 | -1.3 | 1.2 | 17.5 | 0.5 | nt | nt
CCOC(=O)c1sc(N)c(C#N)c1CSc1nc2ccc(OCC)cc2[nH]1 | -0.6 | 6.6 | 12.8* | 18.1 | 4.3 | -4.2 | 1.0
COc1cccc(OC)c1C(=O)Nc1ccc(S(=O)(=O)Nc2ncccn2)cc1 | -1.5 | -6.1 | 0.6 | -1.0 | -1.7 | nt | nt
O=C1C2CC3N1CCC31c3ccccc3-n3c1c2ccc3=O (stereo unspecified) | 0.2 | -150.8 | -121.8 | -305.9 | -85.5 | nt | nt
CCOC(=O)CN(C(=O)CNC(=O)c1ccco1)C(C(=O)NC1CCCCC1)c1cccnc1 (stereo unspecified) | 0.1 | -1.4 | -0.3 | -0.1 | 1.2 | nt | nt
Cc1ccc(S(=O)(=O)N(CC(=O)N/N=C/c2cccc(C)c2)c2cccc3cccnc23)cc1 | -0.9 | -0.6 | 11.0* | -9.5 | 6.0 | -2.9 | -0.6
CNC(=O)C[C@@H]1C(=O)N(c2ccc(Br)cc2)CC1(C)C | -1.1 | 0.1 | -0.5 | -15.3 | -1.9 | nt | nt
COc1cc2c(c(O)c1OC)C(=O)C(OC)CCC2 (stereo unspecified) | -0.4 | 11.6* | 4.4 | 9.9 | 7.1 | -2.9 | 0.3
